# Experimental data reported in ChEMBL document CHEMBL5724801, “EUbOPEN Chemogenomics Library - Multiplex” (2024).
# Values joined by “and” are separate entries in the source; they are usually repeats but may differ in a detail not shown here. Equal values may be shown once.
# Tested on: U2OS
# Assay: Multiplex assay against U2OS
# Format: toxicity, cell-based
# Settings: human
# Method in brief: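 Per cents of healthy-nucleus cells form the tubulin, mitochondrial-mass and membrane-permeability phenotype values. Live cells were stained at seeding with Hoechst33342, BioTracker Green Microtubule Cytoskeleton Dye, MitoTracker Red and Annexin V Alexa Fluor 680. After compound addition they were imaged on a CQ1 microscope at 37°C and 5% CO2, and CellPathfinder machine-learning gating split them into Hoechst high-intensity objects or normal cells, normal cells into healthy, pyknosed or fragmented nuclei, and pyknosed cells into mitotic or apoptotic.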
# [1] = 12 h, 1 µM, compound concentration 1 uM
# [2] = 12 h, 10 µM, compound concentration 10 uM
# [3] = 24 h, 1 µM, compound concentration 1 uM
# [4] = 24 h, 10 µM, compound concentration 10 uM
# [5] = 48 h, 1 µM, compound concentration 1 uM
# [6] = 48 h, 10 µM, compound concentration 10 uM
compound,measurement,setting,value
COc1cc(C(=O)N(CCCc2ccccc2)Cc2ccc(CC(=O)O)cc2)cc(OC)c1C,Population Apoptotic (%),[1],95% and 70%
same,Population Fragmented Nuclei (%),[1],29% and 23%
same,Population Healthy Nuclei (%),[1],60% and 65%
same,Population Hoechst High Intensity Objects (%),[1],4%
same,Population Membrane Permeable-Phenotype (%),[1],7% and 8%
same,Population Mitochondria Different-Phenotype (%),[1],4% and 1%
same,Population Normal (%),[1],95%
same,Population Pyknosed Nuclei (%),[1],10% and 11%
same,Population Tubulin-Different-Phenotype (%),[1],4% and 1%
same,Total Cell Count,[1],228 and 93
same,Population Apoptotic (%),[2],82% and 100%
same,Population Fragmented Nuclei (%),[2],22% and 15%
same,Population Healthy Nuclei (%),[2],71% and 79%
same,Population Hoechst High Intensity Objects (%),[2],0% and 1%
same,Population Membrane Permeable-Phenotype (%),[2],5% and 2%
same,Population Mitochondria Different-Phenotype (%),[2],0% and 3%
same,Population Mitotic Cells (%),[2],17% and 0%
same,Population Normal (%),[2],99% and 98%
same,Population Pyknosed Nuclei (%),[2],6% and 4%
same,Population Tubulin-Different-Phenotype (%),[2],2% and 4%
same,Total Cell Count,[2],262 and 171
same,Population Apoptotic (%),[3],84% and 73%
same,Population Fragmented Nuclei (%),[3],29% and 22%
same,Population Healthy Nuclei (%),[3],61% and 64%
same,Population Hoechst High Intensity Objects (%),[3],2% and 4%
same,Population Membrane Permeable-Phenotype (%),[3],7% and 2%
same,Population Mitochondria Different-Phenotype (%),[3],6% and 2%
same,Population Mitotic Cells (%),[3],15% and 26%
same,Population Normal (%),[3],97% and 95%
same,Population Pyknosed Nuclei (%),[3],9% and 13%
same,Population Tubulin-Different-Phenotype (%),[3],4% and 0%
same,Total Cell Count,[3],288 and 120
same,Population Apoptotic (%),[4],94% and 84%
same,Population Fragmented Nuclei (%),[4],18% and 12%
same,Population Healthy Nuclei (%),[4],76% and 80%
same,Population Hoechst High Intensity Objects (%),[4],0% and 2%
same,Population Membrane Permeable-Phenotype (%),[4],7%
same,Population Mitochondria Different-Phenotype (%),[4],2% and 5%
same,Population Mitotic Cells (%),[4],5% and 15%
same,Population Normal (%),[4],99% and 97%
same,Population Pyknosed Nuclei (%),[4],5% and 6%
same,Population Tubulin-Different-Phenotype (%),[4],3% and 5%
same,Total Cell Count,[4],318 and 192
same,Population Apoptotic (%),[5],86% and 78%
same,Population Fragmented Nuclei (%),[5],23% and 22%
same,Population Healthy Nuclei (%),[5],69% and 64%
same,Population Hoechst High Intensity Objects (%),[5],3% and 6%
same,Population Membrane Permeable-Phenotype (%),[5],5% and 7%
same,Population Mitochondria Different-Phenotype (%),[5],2% and 5%
same,Population Mitotic Cells (%),[5],13% and 21%
same,Population Normal (%),[5],96% and 93%
same,Population Pyknosed Nuclei (%),[5],7% and 12%
same,Population Tubulin-Different-Phenotype (%),[5],4% and 6%
same,Total Cell Count,[5],408 and 159
same,Population Apoptotic (%),[6],93% and 94%
same,Population Fragmented Nuclei (%),[6],18% and 15%
same,Population Healthy Nuclei (%),[6],75% and 71%
same,Population Hoechst High Intensity Objects (%),[6],1% and 3%
same,Population Membrane Permeable-Phenotype (%),[6],4% and 8%
same,Population Mitochondria Different-Phenotype (%),[6],2% and 1%
same,Population Mitotic Cells (%),[6],6% and 5%
same,Population Normal (%),[6],98% and 96%
same,Population Pyknosed Nuclei (%),[6],6% and 13%
same,Population Tubulin-Different-Phenotype (%),[6],2% and 4%
same,Total Cell Count,[6],504 and 280
CC(C)C[C@H](NC(=O)c1cc2ccccc2s1)C(=O)N1CCN(C(=O)[C@H](CO)NS(=O)(=O)c2ccc(Cl)cc2Cl)CC1,Population Apoptotic (%),[1],71.76% and 81.82%
same,Population Fragmented Nuclei (%),[1],5.1% and 6.74%
same,Population Healthy Nuclei (%),[1],61.48% and 56.18%
same,Population Hoechst High Intensity Objects (%),[1],0%
same,Population Membrane Permeable-Phenotype (%),[1],5.39% and 4%
same,Population Mitotic Cells (%),[1],28.24% and 18.18%
same,Population Normal (%),[1],100%
same,Population Pyknosed Nuclei (%),[1],33.42% and 37.08%
same,Population Tubulin-Different-Phenotype (%),[1],4.56% and 4%
same,Population Apoptotic (%),[2],55.1% and 50.79%
same,Population Fragmented Nuclei (%),[2],2% and 2.9%
same,Population Healthy Nuclei (%),[2],65.33% and 51.45%
same,Population Hoechst High Intensity Objects (%),[2],0%
same,Population Membrane Permeable-Phenotype (%),[2],69.39% and 39.44%
same,Population Mitochondria Different-Phenotype (%),[2],30.61% and 87.32%
same,Population Mitotic Cells (%),[2],44.9% and 49.21%
same,Population Normal (%),[2],100%
same,Population Pyknosed Nuclei (%),[2],32.67% and 45.65%
same,Population Tubulin-Different-Phenotype (%),[2],98.47% and 95.77%
same,Total Cell Count,[2],300 and 138
same,Population Apoptotic (%),[3],71.76% and 90.91%
same,Population Fragmented Nuclei (%),[3],4.78% and 1.14%
same,Population Healthy Nuclei (%),[3],65.38% and 61.36%
same,Population Hoechst High Intensity Objects (%),[3],0%
same,Population Membrane Permeable-Phenotype (%),[3],4.18% and 5.56%
same,Population Normal (%),[3],100%
same,Population Pyknosed Nuclei (%),[3],29.84% and 37.5%
same,Population Tubulin-Different-Phenotype (%),[3],4.88% and 3.7%
same,Population Apoptotic (%),[4],65.59% and 62.96%
same,Population Fragmented Nuclei (%),[4],2.48% and 4.41%
same,Population Healthy Nuclei (%),[4],64.54% and 55.88%
same,Population Hoechst High Intensity Objects (%),[4],0%
same,Population Membrane Permeable-Phenotype (%),[4],34.07% and 32.89%
same,Population Mitochondria Different-Phenotype (%),[4],52.75% and 88.16%
same,Population Mitotic Cells (%),[4],34.41% and 37.04%
same,Population Normal (%),[4],100%
same,Population Pyknosed Nuclei (%),[4],32.98% and 39.71%
same,Population Tubulin-Different-Phenotype (%),[4],95.6% and 81.58%
same,Total Cell Count,[4],282 and 136
same,Population Apoptotic (%),[5],77.39% and 79.17%
same,Population Fragmented Nuclei (%),[5],3.97% and 6.03%
same,Population Healthy Nuclei (%),[5],79.75% and 73.28%
same,Population Hoechst High Intensity Objects (%),[5],0%
same,Population Membrane Permeable-Phenotype (%),[5],5.15% and 10.59%
same,Population Mitotic Cells (%),[5],22.61% and 20.83%
same,Population Normal (%),[5],100%
same,Population Pyknosed Nuclei (%),[5],16.29% and 20.69%
same,Population Tubulin-Different-Phenotype (%),[5],5.51% and 4.71%
same,Population Apoptotic (%),[6],78.7% and 70%
same,Population Fragmented Nuclei (%),[6],3.93% and 4.11%
same,Population Healthy Nuclei (%),[6],63.44% and 54.79%
same,Population Hoechst High Intensity Objects (%),[6],0%
same,Population Membrane Permeable-Phenotype (%),[6],29.05% and 32.5%
same,Population Mitochondria Different-Phenotype (%),[6],43.33% and 62.5%
same,Population Mitotic Cells (%),[6],21.3% and 30%
same,Population Normal (%),[6],100%
same,Population Pyknosed Nuclei (%),[6],32.63% and 41.1%
same,Population Tubulin-Different-Phenotype (%),[6],92.38% and 80%
same,Total Cell Count,[6],331 and 146
Cl.Clc1ccc2nsnc2c1NC1=NCCN1 [TIZANIDINE HYDROCHLORIDE],Population Apoptotic (%),[1],82% and 85%
same,Population Fragmented Nuclei (%),[1],20% and 10%
same,Population Healthy Nuclei (%),[1],73% and 78%
same,Population Hoechst High Intensity Objects (%),[1],2% and 1%
same,Population Membrane Permeable-Phenotype (%),[1],6% and 3%
same,Population Mitochondria Different-Phenotype (%),[1],1% and 2%
same,Population Mitotic Cells (%),[1],17% and 14%
same,Population Normal (%),[1],97% and 98%
same,Population Pyknosed Nuclei (%),[1],5% and 10%
same,Population Tubulin-Different-Phenotype (%),[1],2% and 3%
same,Total Cell Count,[1],306 and 140
same,Population Apoptotic (%),[2],77% and 90%
same,Population Fragmented Nuclei (%),[2],31% and 22%
same,Population Healthy Nuclei (%),[2],61% and 66%
same,Population Hoechst High Intensity Objects (%),[2],2%
same,Population Membrane Permeable-Phenotype (%),[2],7% and 14%
same,Population Mitochondria Different-Phenotype (%),[2],2% and 7%
same,Population Mitotic Cells (%),[2],22% and 10%
same,Population Normal (%),[2],97%
same,Population Pyknosed Nuclei (%),[2],6% and 10%
same,Total Cell Count,[2],280 and 98
same,Population Apoptotic (%),[3],90% and 89%
same,Population Fragmented Nuclei (%),[3],19% and 15%
same,Population Healthy Nuclei (%),[3],72% and 73%
same,Population Hoechst High Intensity Objects (%),[3],0% and 4%
same,Population Membrane Permeable-Phenotype (%),[3],4% and 7%
same,Population Mitochondria Different-Phenotype (%),[3],2% and 4%
same,Population Mitotic Cells (%),[3],9% and 10%
same,Population Normal (%),[3],99% and 95%
same,Population Pyknosed Nuclei (%),[3],8% and 11%
same,Population Tubulin-Different-Phenotype (%),[3],5% and 6%
same,Total Cell Count,[3],381 and 172
same,Population Apoptotic (%),[4],65% and 86%
same,Population Fragmented Nuclei (%),[4],29% and 25%
same,Population Healthy Nuclei (%),[4],62% and 61%
same,Population Hoechst High Intensity Objects (%),[4],2%
same,Population Membrane Permeable-Phenotype (%),[4],4% and 12%
same,Population Mitochondria Different-Phenotype (%),[4],1% and 7%
same,Population Mitotic Cells (%),[4],34% and 13%
same,Population Normal (%),[4],97%
same,Population Pyknosed Nuclei (%),[4],8% and 13%
same,Population Tubulin-Different-Phenotype (%),[4],1% and 11%
same,Total Cell Count,[4],327 and 118
same,Population Apoptotic (%),[5],86% and 90%
same,Population Fragmented Nuclei (%),[5],11% and 17%
same,Population Healthy Nuclei (%),[5],80% and 74%
same,Population Hoechst High Intensity Objects (%),[5],1% and 3%
same,Population Membrane Permeable-Phenotype (%),[5],2% and 5%
same,Population Mitochondria Different-Phenotype (%),[5],1% and 2%
same,Population Mitotic Cells (%),[5],13% and 9%
same,Population Normal (%),[5],98% and 96%
same,Population Pyknosed Nuclei (%),[5],7% and 8%
same,Population Tubulin-Different-Phenotype (%),[5],2% and 3%
same,Total Cell Count,[5],512 and 260
same,Population Apoptotic (%),[6],93% and 76%
same,Population Fragmented Nuclei (%),[6],18% and 22%
same,Population Healthy Nuclei (%),[6],75% and 65%
same,Population Hoechst High Intensity Objects (%),[6],2% and 4%
same,Population Membrane Permeable-Phenotype (%),[6],5% and 15%
same,Population Mitochondria Different-Phenotype (%),[6],1% and 5%
same,Population Normal (%),[6],97% and 95%
same,Population Pyknosed Nuclei (%),[6],6% and 11%
same,Population Tubulin-Different-Phenotype (%),[6],3% and 7%
